From ChEMBL document CHEMBL2429791, “Preparation of asymmetric urea derivatives that target prostate-specific membrane antigen for SPECT imaging” (J Med Chem, 2013) come the findings set out here.

The term pKd denotes the negative decadic logarithm of the Kd, by convention in mol/L. High values mean a small Kd, low ones a large Kd. By pKi is commonly meant the negative decadic logarithm of the Ki, by convention in mol/L. Read a low pKi as a high Ki. For orientation: logD means the decadic logarithm of the distribution of all forms, ionised or not, between an organic phase and buffer at a given pH. Lower therefore signals lower lipophilicity.

The structures appear in SMILES notation. pKd, pKi: −log10 of the molar value.

Series [1] has as its target T1, Glutamate carboxypeptidase 2 (Homo sapiens, UniProt Q04609). The series can be described thus: Binding affinity to PSMA in human LNCaP cells after 1 hr by gamma counting. It counts as cell-based. The method, boiled down: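 LNCaP cells plated at 4 × 10⁵ cells/well and grown 48 h (37 °C/5% CO₂), then washed with RPMI 1640 containing 0.5% BSA. Saturation binding used ¹²⁵I-labelled ligand (specific activity 81.4 kBq/nmol), 1 h at 37 °C; nonspecific binding measured with 100 µM non-radioactive iodinated compound. Cells washed, lysed in 0.2 N NaOH, gamma-counted; Kd from Scatchard plots.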

In series [2] the target is T1, Glutamate carboxypeptidase 2. In words: Displacement of [125I]-DCIT from PSMA in human LNCaP cells after 1 hr by gamma counting.
The subject of another series is Liver (Mus musculus). In words: Biodistribution in liver of C.B.-17/Icr […] Jcl mouse xenografted with human LNCAP and PC3 cells after 30 to 60 mins. The conditions noted are these: in vivo. For orientation: A xenograft is tissue or cells of one species grown in another, often human tumour cells in immunodeficient mice.
The test system of another series is Intestine. The series can be described thus: Biodistribution in intestine of C.B.-17/Icr […] Jcl mouse xenografted with human LNCAP and PC3 cells after 30 to 60 mins. It counts as ADME, organism-based. As to conditions: in vivo; call rule not given here.
The subject of series [3] is LNCaP. The series can be described thus: Biodistribution in LNCAP cells in C.B.-17/Icr […] Jcl mouse xenografted with human LNCAP and PC3 cells after 30 to 60 mins. It counts as ADME, organism-based. The conditions noted are these: in vivo.
Series [4] deals with LNCaP. In words: Biodistribution in LNCAP cells in C.B.-17/Icr +/+ Jcl mouse xenografted with human LNCAP and PC3 cells at 25.9 MBq, iv after 30 mins by SPECT/CT analysis in presence of 2-PMPA. It counts as ADME, organism-based. The conditions noted are these: in vivo, 0.5 h. Summed up:
(§1)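 Anaesthetised (2.5% isoflurane) LNCaP/PC-3 tumour-bearing mice (20–25 g), kept on a heating pad, given ¹²³I tracer (25.9 MBq in 0.10 mL saline) iv by tail vein, with or without 50 mg/kg 2-PMPA. Pinhole SPECT acquired over 30–64 min (159 keV ±10% window, 32 projections × 60 s, 360°), then CT; images reconstructed by 3D OSEM.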

The subject of series [5] is LNCaP. The series can be described thus: Biodistribution in LNCAP cells in C.B.-17/Icr +/+ Jcl mouse xenografted with human LNCAP and PC3 cells at 25.9 MBq, iv after 30 mins by SPECT/CT analysis. It counts as ADME, organism-based. As to conditions: in vivo, 0.5 h. Summed up: as §1
A further series concerns PC-3. In words: Biodistribution in PC3 cells in C.B.-17/Icr +/+ Jcl mouse xenografted with human LNCAP and PC3 cells at 25.9 MBq, iv after 30 mins by SPECT/CT analysis in presence of 2-PMPA. The conditions noted are these: in vivo, 0.5 h. It counts as ADME, organism-based. Summed up: as §1
The subject of another series is Blood. In words: Biodistribution in blood of C.B.-17/Icr […] Jcl mouse xenografted with human LNCAP and PC3 cells after 30 mins. It counts as ADME, organism-based. As to conditions: in vivo, 0.5 h.
The test system of series [6] is Kidney. In words: Drug excretion in C.B.-17/Icr […] Jcl mouse kidney xenografted with human LNCAP and PC3 cells. It counts as ADME, tissue-based. The conditions noted are these: in vivo.
Series [7] relates to LNCaP. In words: Biodistribution in LNCAP cells in C.B.-17/Icr +/+ Jcl mouse xenografted with human LNCAP and PC3 cells after 2 mins to 3 hrs. As to conditions: in vivo. It counts as ADME, organism-based. Summed up:
(§2)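 ¹²⁵I-labelled tracer given iv by tail vein to mice (22–24 g) bearing LNCaP (left shoulder) and PC-3 (right shoulder) xenografts of about 5–10 mm, grown from 1–5 × 10⁶ cells in 1:1 Matrigel. n=4 per time point; decapitated at 2 min, 30 min, 1, 3, 6 h. Tissues weighed and counted; uptake as %ID/g, mean ± SD.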

The nature of series [8]: Distribution coefficient, log D of the compound. It counts as physicochemical. As to conditions: octanol/water.
For another series, the system named is Liver. In words: Drug excretion in C.B.-17/Icr […] Jcl mouse liver xenografted with human LNCAP and PC3 cells. It counts as ADME, tissue-based. The conditions noted are these: in vivo.
The subject of series [9] is Kidney. The series can be described thus: Biodistribution in kidney of C.B.-17/Icr […] Jcl mouse xenografted with human LNCAP and PC3 cells after 2 mins to 3 hrs. It counts as ADME, organism-based. As to conditions: in vivo. Summed up:
as §2

T1 sequence (Q04609 whole entry): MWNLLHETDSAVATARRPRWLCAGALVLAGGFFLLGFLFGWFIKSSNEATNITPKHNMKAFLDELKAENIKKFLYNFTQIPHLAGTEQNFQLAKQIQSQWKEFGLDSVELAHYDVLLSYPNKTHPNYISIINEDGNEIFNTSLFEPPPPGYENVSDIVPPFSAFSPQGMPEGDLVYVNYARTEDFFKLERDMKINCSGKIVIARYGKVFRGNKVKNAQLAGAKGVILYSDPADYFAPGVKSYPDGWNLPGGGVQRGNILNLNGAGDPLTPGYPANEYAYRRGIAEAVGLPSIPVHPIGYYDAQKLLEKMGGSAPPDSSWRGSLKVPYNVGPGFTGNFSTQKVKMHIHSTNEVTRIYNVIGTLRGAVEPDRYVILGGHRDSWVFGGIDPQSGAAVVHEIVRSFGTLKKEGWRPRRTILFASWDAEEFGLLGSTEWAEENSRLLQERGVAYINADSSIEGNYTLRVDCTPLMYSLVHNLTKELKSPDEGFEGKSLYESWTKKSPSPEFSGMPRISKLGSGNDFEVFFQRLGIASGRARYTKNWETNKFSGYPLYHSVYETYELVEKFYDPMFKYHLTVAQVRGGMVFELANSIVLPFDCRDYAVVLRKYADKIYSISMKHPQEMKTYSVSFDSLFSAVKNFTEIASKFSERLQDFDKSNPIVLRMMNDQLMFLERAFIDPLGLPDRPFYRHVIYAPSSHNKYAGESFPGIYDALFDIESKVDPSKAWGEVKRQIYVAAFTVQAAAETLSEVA

Take `O=C(O)CC[C@H](NC(=O)N[C@@H](Cc1ccc(O)c([125I])c1)C(=O)O)C(=O)O`: the pKd in series [1] was 6.84.

For the molecule `O=C(O)CC[C@H](NC(=O)N[C@@H](CSC1CC(=O)N(CCCC[C@H](NC(=O)CCNC(=O)c2cccc(I)c2)C(=O)O)C1=O)C(=O)O)C(=O)O` (some centres undefined), the pKi in [2] is 8.20.

In series [2], `CNCC(=O)N[C@@H](CCCCN1C(=O)CC(SC[C@H](NC(=O)N[C@@H](CCC(=O)O)C(=O)O)C(=O)O)C1=O)C(=O)O` (some centres undefined) gave a pKi of 7.02.

`CN1C(=O)CC(SC[C@H](NC(=O)N[C@@H](CCC(=O)O)C(=O)O)C(=O)O)C1=O` (some centres undefined) had a pKi in [2] of 7.21.

Take `O=C(O)CC[C@H](NC(=O)N[C@@H](CSC1CC(=O)N(CCCCCNC(=O)CNC(=O)c2cccc(I)c2)C1=O)C(=O)O)C(=O)O` (some centres undefined): in series [2], the pKi is 8.10.

The molecule `O=C(O)CC[C@H](NC(=O)N[C@@H](CS)C(=O)O)C(=O)O` gave a pKi in series [2] of 6.42.

On to `O=C(O)CC[C@H](NC(=O)N[C@@H](CSC1CC(=O)N(CCCCCNC(=O)CNC(=O)c2cccc([125I])c2)C1=O)C(=O)O)C(=O)O` (some centres undefined), for which the Drug uptake entry in the series with Liver (Mus musculus), in the series with Intestine and with LNCaP [3] was “Active” in each case.

`O=C(O)CC[C@H](NC(=O)N[C@@H](CSC1CC(=O)N(CCCC[C@H](NC(=O)c2cccc(I)c2)C(=O)O)C1=O)C(=O)O)C(=O)O` (some centres undefined) showed a pKi in series [2] of 8.55.

With `O=C(O)CC[C@H](NC(=O)N[C@@H](CSC1CC(=O)N(CCCC[C@H](NC(=O)CNC(=O)c2ccccc2)C(=O)O)C1=O)C(=O)O)C(=O)O` (some centres undefined), the pKi in [2] is 8.09.

As for `O=C(O)CC[C@H](NC(=O)N[C@@H](CSC1CC(=O)N(CCCC[C@H](NC(=O)CNC(=O)c2cccc([123I])c2)C(=O)O)C1=O)C(=O)O)C(=O)O` (some centres undefined), the values for the Drug uptake entry with LNCaP [4], in the series on LNCaP [5] and with PC-3 were “Not Active”, “Active” and “Not Active”, respectively.

In series [2], `O=C(O)CC[C@H](NC(=O)N[C@@H](CSC1CC(=O)N(CCCC[C@H](NC(=O)CNC(=O)c2cccc(I)c2)C(=O)O)C1=O)C(=O)O)C(=O)O` (some centres undefined) gave a pKi of 8.30.

In series [2], `O=C(O)CC[C@H](NC(=O)N[C@@H](CSC1CC(=O)N(CCCC[C@H](NC(=O)CCCNC(=O)c2cccc(I)c2)C(=O)O)C1=O)C(=O)O)C(=O)O` (some centres undefined) showed a pKi of 8.53.

Regarding `O=C(O)CC[C@H](NC(=O)N[C@@H](CCCCNCc1ccc([125I])cc1)C(=O)O)C(=O)O`, the Drug uptake entry in the series on Blood, in the series on LNCaP [7] and in the series on Kidney [9] was “Active” each time. Also, the figures for the Drug excretion entry with Kidney [6] and in the series on Liver were “Active” and “Not Active”, respectively. Moreover, the pKd in [1] is 7.69. The molecule further came in with a logD in series [8] of -2.91.

Consider `O=C(O)CC[C@H](NC(=O)N[C@@H](CSC1CC(=O)N(CCCC[C@H](NC(=O)CCCCNC(=O)c2cccc(I)c2)C(=O)O)C1=O)C(=O)O)C(=O)O` (some centres undefined), for which, in series [2], the pKi was 8.67.
